Test results as given in ChEMBL document CHEMBL3593173, “Discovery of novel N-(5-(tert-butyl)isoxazol-3-yl)-N'-phenylurea analogs as potent FLT3 inhibitors and evaluation of their activity against acute myeloid leukemia in vitro and in vivo” (Bioorg Med Chem, 2015).
In brackets after ≈: the same amount, converted by molar mass.

Tests used:
MV4-11 = assay: Cytotoxicity against human MV4-11 cells incubated for 72 hrs by MTT assay; format: functional, cell-based; conditions: MV4-11, 72 h
How it was run: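 Leukemia cells were grown with 10% FBS at 37 °C in 5% CO₂; MV4-11 was kept in IMDM. Cells were seeded at 1–4 × 10⁴ per well, and an equal volume of medium containing increasing inhibitor concentrations was added. MTT was added for 2–4 h, formazan was dissolved in DMSO, and OD was read at 570 nm to derive IC50.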

[1] = Solubility in EtOH solution; format: physicochemical
[2] = Solubility in MeOH solution; format: physicochemical

solubility [1] | solubility [2] | SMILES | IC50 (MV4-11)
– | – | Cc1cccc2nc(-c3ccc(NC(=O)Nc4cc(C(C)(C)C)on4)cc3)cn12 | 20.2 nM
4070 µg/mL (≈ 10.8 mM) | 5280 µg/mL (≈ 14.1 mM) | CC(C)(C)c1cc(NC(=O)Nc2ccc(-c3cn4ccccc4n3)cc2)no1 | 3.09 nM
– | – | CC(C)(C)c1cc(NC(=O)Nc2ccc(-c3cn4ncccc4n3)cc2)no1 | 59 nM
– | – | C#Cc1ccc2nc(-c3ccc(NC(=O)Nc4cc(C(C)(C)C)on4)cc3)cn2c1 | 8.62 nM
– | – | CC(C)(C)c1cc(NC(=O)Nc2ccc(-c3cn4cc(Cl)ccc4n3)cc2)no1 | 24.8 nM
– | – | CC(C)(C)c1cc(NC(=O)Nc2ccc(-c3cn4cccc(F)c4n3)cc2)no1 | 12.2 nM
– | – | CC(C)(C)c1cc(NC(=O)Nc2ccc(-c3cn4cccnc4n3)cc2)no1 | 171 nM
